# Rows were chosen to be rich in hits. Some 1.6% of all compounds tested hit in one or more screens of this group.
# Rpn11 block = inhibitors of human proteasome Rpn11; O00487; human 26S proteasome, Ub4-pepOG fluorescence polarization; 20S core pre-blocked with epoxomicin; calls only at 20 µM; 360,000 tested, 0.59% active; AID 588493;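 active = inhibition at 20 µM, scaled to each plate's controls, above about 33%, limit read from the data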
# TPT1 inhibitor = blocks Candida albicans tRNA 2'-phosphotransferase; inhibition, % at 5 µM; AID 1962; 300,000 tested, 0.81% active; recombinant caTPT1, FP RNA substrate dephosphorylation;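 active = inhibition above the mean of all tested compounds plus 3 SD, set per screening campaign, cut at about 24% in these data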;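 also: plate controls were DMSO alone for no effect and ferristatin control at 100 nM for full effect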
# PKA-R1A act = activators of PKA-R1A complex; activation, % at 11.4 µM; PKA-R1A dissociation, Cy5-IP20 fluorescence polarization; scaled: DMSO 0%, 113 µM cGMP 100%; 340,000 tested, 0.083% active;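 active = percent activation above the mean of all tested compounds plus 3 SD, cut at about 19% in these data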;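 also: higher means more PKAc released from R1A so a rise in polarization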
# CSN inh = inhibitors of human CSN-mediated cullin deneddylation; Purified CSN, SCF-Nedd8-OG deneddylation, fluorescence polarization; 360,000 tested, 0.38% active; Q92905; inhibition, % at 12.5 µM;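 active = pattern-corrected inhibition above about 35%, with an unprinted fluorescence ratio check between 0.5 and 1.5, limit read from the data, passing the limit was not always enough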;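 also: 0% = enzyme with substrate and 100% = substrate without enzyme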
#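 Material: purified human Csn5 enzyme expressed in HEK293T cells / Medium: Tris buffer pH 7.5, NaCl, DTT, Tween-20, trehalose, ovalbumin / Compound dosing: 12.5 µM single point / Schedule: 90 min incubation of compound, enzyme and substrate at room temperature / Signal: fluorescence polarization of the substrate / Control set: no-enzyme wells high, enzyme-with-substrate wells low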
# PKA-R2B activ = activates the human PKA-R2B holoenzyme complex | P22694+P31323 | 340,000 tested, 0.079% active | activation, % at 11.4 µM | PKA-R2B holoenzyme dissociation, Cy5-IP20 fluorescence polarization; R2B truncated from residue 108, S112A mutant; 0% DMSO only, 100% 113 µM cGMP;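 active = activation above a cutoff set at the mean over all compounds plus 3 SD, cut at about 18% in these data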;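 also: higher means more holoenzyme dissociation and a rise in polarization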
# HNF4A DNA FP = change in binding of human HNF4 alpha to DNA | AID 1224865 | 360,000 tested, 0.3% active | P41235 | activity change, % at 10 µM | HNF4a-FITC DNA binding, fluorescence polarization, 1 h; in the data active = activity change above about 30%, passing the limit was not always enough
# TPT1 inh confirm = confirmation of Candida albicans TPT1 inhibitors | recombinant caTPT1, fluorescence polarization, RNase T1 coupled | inhibition, % at 5 µM | shares compounds with TPT1 inhibitor | 2,400 tested, 74% active;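 active = inhibition above the primary screen limit, the mean inhibition of all tested compounds plus 3 SD, cut at about 25% in these data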
# RNase T1 counter = RNase T1 inhibition in TPT1 counter-screen. shares compounds with TPT1 inhibitor. RNase T1 cleavage, fluorescence polarization, 1536-well. inhibition, % at 5 µM. 2,400 tested, 83% active;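 active = inhibition above the solvent-only control well mean plus 3 SD, limit set per screening run, cut at about 23% in these data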;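 also: plate controls were DMSO wells with enzyme for no effect and wells without RNase T1 for full effect; inhibitors block cleavage so intact labeled substrate keeps polarization high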
# Target sequence (P00651 whole entry, looked up): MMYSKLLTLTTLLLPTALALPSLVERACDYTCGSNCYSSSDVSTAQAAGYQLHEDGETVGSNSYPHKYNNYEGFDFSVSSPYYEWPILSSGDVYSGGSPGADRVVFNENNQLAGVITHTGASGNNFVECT
# Rpn11 inh conf = confirmation of human proteasome Rpn11 inhibitors; purified human 26S proteasome, Ub4-pepOG fluorescence polarization; proteasome pretreated with epoxomicin; inhibition, % at 20 µM; 1,900 tested, 29% active; shares compounds with Rpn11 block
# MMP-2 counter-1 = MMP-2 (human) inhibition counter-screen; 1,900 tested, 4% active; shares compounds with Rpn11 block; recombinant MMP-2, FRET peptide cleavage fluorescence; inhibition, % at 20 µM;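 also: human MMP-2 activated beforehand with APMA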
# Thrombin inh = thrombin (bovine) inhibition counter-screen; bovine thrombin cleavage of Ub4-pepOG, fluorescence polarization; inhibition, % at 20 µM; 1,900 tested, 13% active; shares compounds with Rpn11 block;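 active = mean inhibition at least 40% at 20 µM, or signal 3 deviations below plate average, so some actives read negative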;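 also: plate controls were thrombin with DMSO for no effect and buffer wells lacking thrombin for full effect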
# Target sequence (P00735 whole entry, looked up): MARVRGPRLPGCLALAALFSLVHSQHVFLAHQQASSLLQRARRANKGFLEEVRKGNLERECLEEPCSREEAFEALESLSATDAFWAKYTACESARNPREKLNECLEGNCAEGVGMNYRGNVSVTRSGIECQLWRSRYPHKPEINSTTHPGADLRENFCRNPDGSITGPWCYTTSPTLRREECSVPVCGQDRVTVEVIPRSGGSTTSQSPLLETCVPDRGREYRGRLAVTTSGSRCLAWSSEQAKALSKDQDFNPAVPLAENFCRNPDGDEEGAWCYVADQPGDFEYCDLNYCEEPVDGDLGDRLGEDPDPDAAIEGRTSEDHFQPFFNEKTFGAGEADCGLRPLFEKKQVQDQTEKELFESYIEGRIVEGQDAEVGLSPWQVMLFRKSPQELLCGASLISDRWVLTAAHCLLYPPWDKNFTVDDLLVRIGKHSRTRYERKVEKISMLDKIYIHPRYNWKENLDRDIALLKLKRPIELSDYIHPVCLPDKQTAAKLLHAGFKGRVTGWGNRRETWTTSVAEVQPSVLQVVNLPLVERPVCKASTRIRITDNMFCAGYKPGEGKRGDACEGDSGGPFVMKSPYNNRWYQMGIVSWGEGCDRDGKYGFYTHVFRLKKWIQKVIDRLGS
# CSN5 deneddyl = Csn5 (human) deneddylation inhibition, single-concentration validation; Csn5 deneddylation of SCF-Nedd8OG, fluorescence polarization, 90 min; shares compounds with CSN inh; 540 tested, 62% active; inhibition, % at 16.6 µM; in the data active = inhibition above about 50%;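 also: 0% = DMSO with enzyme and 100% = no enzyme wells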
# MMP-2 counter-2 = blocks human MMP-2 in a CSN deneddylation counter-screen. shares compounds with CSN inh. inhibition, % at 16.6 µM. AID 720655. 540 tested, 33% active. recombinant MMP-2, FRET substrate fluorescence, 60 min;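 active = corrected plate-normalized z-score of 5 or more, or -5 or less, or inhibition of 15% or more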;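 also: plate controls were DMSO wells with enzyme for no effect and buffer wells lacking MMP-2 for full effect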
# Thrombin cntr = counter-screen for CSN deneddylation inhibitors: bovine thrombin inhibition. shares compounds with CSN inh. bovine thrombin cleavage of Ub4-pepOG, fluorescence polarization. inhibition, % at 16.6 µM. 540 tested, 49% active;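 active = inhibition at or above a set limit, with a fluorescence interference ratio between 0.5 and a set maximum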
# Numbers without * were called inactive; i = inactive; x = no result given; + = active, no number. Rule as the data show it, unless noted: active = inhibition above about 40%; inactive = the rest.
SMILES,Rpn11 block,TPT1 inhibitor,PKA-R1A act,CSN inh,PKA-R2B activ,HNF4A DNA FP,TPT1 inh confirm,RNase T1 counter,CSN5 deneddyl,MMP-2 counter-2,Thrombin cntr,others
Cc1ccc2nc(N3CCN(C)CC3)c(C=O)c(=O)n2c1,i,-12.0,-3.8,-16.8,-1.5,-22.9,x,x,x,x,x,
O=C(N/N=C/c1cc(Br)cc(Cl)c1O)c1ccc2c(c1)OCO2,+,35.2*,-6.4,100.3*,-1.4,16.7,32.5*,44.6*,-106.3,29.2*,19.9*,Rpn11 inh conf=198.2*;MMP-2 counter-1=24.8;Thrombin inh=13.4
O=[N+]([O-])c1ccc(N/N=C/C=C/c2ccco2)cc1,x,118.9*,4.5,56.3*,-11.8,88.9*,123.3*,122.1*,51.5*,-2.9,43.5*,
CN(C)c1ccc(/C=C/C(=O)c2cc(Cl)ccc2O)cc1,x,39.8*,-7.5,70.8*,-2.4,74.9*,50.0*,60.5*,67.7*,-17.6,41.7*,
Cc1cc2nc3s/c(=C/c4ccc(-c5ccccc5C(=O)O)o4)c(=O)n3c2cc1C,x,111.5*,-9.9,99.1*,1.5,77.6,125.1*,123.3*,-18.9,-1.9,64.0*,
O/N=C/c1cc(Cl)ccc1OCc1cccc2ccccc12,x,-2.7,x,x,x,x,x,x,x,x,x,
O=[N+]([O-])c1ccc(N/N=C/c2c[nH]c3ccccc23)cc1,+,125.0*,6.7,57.3*,2.7,77.8*,105.6*,108.5*,55.9*,-2.7,56.8*,Rpn11 inh conf=84.2*;MMP-2 counter-1=-16.5;Thrombin inh=58.8*
O=C(O)c1cccc(-c2ccc(/C=N/Nc3ccc([N+](=O)[O-])cc3)o2)c1,x,124.5*,-12.7,92.5*,-5.3,124.2,125.5*,119.9*,50.6*,-4.7,49.1,
O=C(O)c1ccc(N/N=C/C=C/c2ccc([N+](=O)[O-])o2)cc1,i,44.1*,8.9,45.5*,-14.8,24.0,62.7*,71.7*,43.5,5.9,13.9,
COc1cc(NC(=O)COC(=O)CCCC2=NS(=O)(=O)c3ccccc3N2)cc(OC)c1,i,-0.5,-7.3,1.7,-3.0,0.2,x,x,x,x,x,
Cc1ccc2nc(/C(C#N)=C/c3ccc(-c4ccccc4C(=O)O)o3)[nH]c2c1,x,133.1*,1.0,75.8*,-3.1,96.6*,139.1*,132.0*,63.0*,-31.9*,68.3,
CCOC(=O)C1CCCN(C2=NC(=O)/C(=C/c3ccc(N(C)C)cc3)S2)C1 (stereo unspecified),x,127.8*,-4.8,113.8*,-5.5,139.2,129.9*,125.9*,171.3*,14.4,11.8,
Cc1ccc(/C=c2/sc3nnc(-c4ccccc4Cl)n3c2=O)o1,i,8.9,7.7,16.0,-0.6,6.4,x,x,x,x,x,
COc1ccccc1-c1ccc(/C=C2\C=CC(=O)O2)o1,x,114.1*,x,77.1*,x,94.1,117.3*,113.0*,47.5,-26.2,53.2*,
COc1ccc(/C=C/C(=O)N2CCN(C)CC2)cc1OC,i,-0.3,-5.0,0.7,-3.1,-1.4,x,x,x,x,x,
CCOC(=O)CCC(=O)N1CCOCCOCCOCC1,i,-0.6,-1.8,3.0,-2.6,0.5,x,x,x,x,x,
CCC1CCCCN1CCCNC(=O)CNC(=O)c1nn(-c2ccc(OC)cc2)c(=O)c2ccccc12 (stereo unspecified),i,-3.4,-16.7,0.1,1.5,-1.1,x,x,x,x,x,
NC(=O)c1cc(S(=O)(=O)NCc2ccccc2)cs1,i,2.7,-11.5,0.1,-2.9,0.6,x,x,x,x,x,
COc1ccccc1CNC(=O)CN(C)CC(=O)Nc1ccc(F)c(F)c1F,i,x,-4.4,-5.3,3.0,1.6,x,x,x,x,x,
CC(OC(=O)/C(C#N)=C/c1ccc(N(C)C)cc1)C(=O)N(C)c1ccccc1 (stereo unspecified),x,121.1*,2.5,70.6*,-1.7,107.2*,130.4*,132.2*,61.5*,-20.1,72.9*,
CN(C)c1ccc(/C=C2\C(=N)N3N=C(CC(=O)N4CCCCC4)SC3=NC2=O)cc1,x,122.1*,1.8,90.4*,-4.6,135.3,140.4*,148.3*,75.5*,-57.3*,94.1*,
O=C1S/C(=C/c2ccccc2)C(=O)N1CC(O)Cn1c2ccccc2c2ccccc21 (stereo unspecified),i,2.8,-0.4,3.0,-2.1,-1.3,x,x,x,x,x,
O=C(N/N=C/c1ccccc1Br)c1cccc(S(=O)(=O)N2CCOCC2)c1,i,x,-9.3,-3.8,-3.3,0.8,x,x,x,x,x,
Cc1c(Cl)ccc(S(=O)(=O)Nc2cccnc2)c1Cl,i,-4.8,-12.2,0.3,-2.0,0.7,x,x,x,x,x,
Cn1c(O)c(/C=N/NC(=O)c2cc3ccccc3cc2O)c2ccccc21,x,121.5*,3.5,39.6*,10.5,61.8,127.4*,124.7*,74.9*,0.8,44.7*,
COc1cc(C2C(C#N)=C(N)Oc3cc(N(C)C)ccc32)cc2c1OCO2 (stereo unspecified),x,100.4*,-9.3,36.1*,-1.0,55.7,98.1*,98.8*,85.6*,2.7,19.7*,
CC1CCCN(C(=O)CN2CCC(c3nc4ccc(Cl)cc4[nH]3)CC2)C1 (stereo unspecified),i,3.4,-12.6,10.2,-10.5,4.0,x,x,x,x,x,
COc1ccc(N/C=C/C(=O)c2ccccc2)cc1,i,-4.1,-16.2,-2.8,8.3,4.3,x,x,x,x,x,
